Source: PubChem
Kir21 block – inhibitors of mouse Kir2.1 inward-rectifier potassium channel; 310,000 tested, 0.85% active; HEK293-Kir2.1, FluxOR thallium flux fluorescence; active compounds read low; AID 1672, 2009; B-score at 10 µM; Inward rectifier potassium channel 2 (Mus musculus), P35561;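 active = fluorescence ratio B-score at or below minus 3 SD of library scores, with starting-brightness B-score within 2 SD, cut at about -4.2 in these data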;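 also: channel flux triggered by added potassium and thallium sulfate stimulus; B-score of peak minus minimum fluorescence over baseline after thallium stimulus; more negative B-score means stronger Kir2.1 block with less thallium influx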
KCNK9 inh – KCNK9 potassium channel inhibitors, primary screen, HEK293 cells, thallium flux | Potassium channel subfamily K member 9 (Homo sapiens), Q9NPC2 | FluxOR thallium flux fluorescence; active compounds read low | B-score at 10 µM | 310,000 tested, 1.2% active | AID 488922, 2010;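 active = ratio B-score over 3 SD below the library mean, with starting fluorescence within 5 SD of its mean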;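 also: negative B-score means less thallium flux so channel inhibition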
Target sequence (Q9NPC2 whole entry, looked up): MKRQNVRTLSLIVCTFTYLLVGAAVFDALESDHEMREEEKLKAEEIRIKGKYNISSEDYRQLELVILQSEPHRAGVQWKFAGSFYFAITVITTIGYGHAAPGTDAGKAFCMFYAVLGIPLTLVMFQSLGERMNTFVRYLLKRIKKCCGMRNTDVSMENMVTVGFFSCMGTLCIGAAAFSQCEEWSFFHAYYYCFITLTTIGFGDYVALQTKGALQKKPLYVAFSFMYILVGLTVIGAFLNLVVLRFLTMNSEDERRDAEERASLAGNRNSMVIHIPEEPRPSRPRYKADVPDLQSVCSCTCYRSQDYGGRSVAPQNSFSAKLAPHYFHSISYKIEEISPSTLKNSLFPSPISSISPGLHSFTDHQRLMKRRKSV
KCNQ1 block – inhibitors of human KCNQ1 channel, primary screen, cell-based, thallium flux, high-throughput. 310,000 tested, 1.3% active. AID 2642, 2010. CHO-K1 KCNQ1, FluxOR thallium flux fluorescence; active compounds read high. Potassium voltage-gated channel subfamily KQT member 1 (Homo sapiens), P51787. B-score at 10 µM;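 active = compounds whose thallium flux B-score, printed positive for inhibition, exceeds three library SD while starting fluorescence stays within three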;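 also: channel opened by potassium depolarization with thallium stimulus after 20 min compound exposure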
hERG rescue – hERG rescue from dofetilide block, primary screen, cell-based, CHO-hERG, FluxOR thallium flux, dofetilide IC70; Voltage-gated inwardly rectifying potassium channel KCNH2 (Homo sapiens), Q12809; dofetilide IC70 present; activation (rescue from dofetilide block), less the hit threshold, % at 10 µM; 310,000 tested, 0.51% active; AID 1511, 2009;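 active = activation above the mean of controls blocked by dofetilide plus 5 SD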;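 also: thallium influx through hERG after potassium depolarization seen as dye fluorescence rise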
KCNK3 block – human KCNK3 channel inhibitors, primary screen, CHO cells, FluxOR thallium flux, B-score; Potassium channel subfamily K member 3 (Homo sapiens), O14649; FluxOR fluorescence; active compounds read low; B-score at 10 µM; 340,000 tested, 0.84% active;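 active = B-score under library mean minus 4 SD, starting fluorescence ratio at most library mean plus 5 SD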;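 also: more negative B-score means stronger inhibition of thallium flux through KCNK3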
KCNQ1 pot – potentiators or activators of KCNQ1 channel, primary screen, cell-based, thallium flux, high-throughput | CHO-K1 KCNQ1, thallium flux FluxOR fluorescence; active compounds read high | 310,000 tested, 0.35% active | B-score at 10 µM;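 active = fluorescence ratio B-score, a plate-corrected score, at least three library SD, with initial intensity B-score within 5 SD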
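Medium – assay buffer, equal DMSO in all wells · Material – CHO-K1 cell line with stable KCNQ1 potassium channel expression · Signal – kinetic FluxOR thallium fluorescence, 10-s 1-Hz baseline, 110-s post-stimulus read · Compound – single concentration per compound, DMSO matched to controls · Schedule – 37 °C overnight plating, 90-min dark dye load, 20-min compound pretreatment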
KCNK9 inh conf – KCNK9 potassium channel inhibitors, confirmation, HEK293 cells, thallium flux, duplicate | shares compounds with KCNK9 inh | FluxOR thallium flux fluorescence | inhibition, % at 10 µM | 4,900 tested, 43% active;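 active = thallium signal inhibited by more than 5 SD of the compound-free buffer control wells, on both duplicate plates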;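 also: 0% = assay buffer control wells without compound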
Kir21 sel – mouse Kir2.1 channel inhibition, confirmation, selectivity assay for KCNK9 modulator project, cell-based, HEK293, thallium flux. shares compounds with KCNK9 inh. Kir2.1 cells, FluxOR thallium flux fluorescence. inhibition, % at 10 µM. 4,900 tested, 4% active. AID 492993, 2010;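 active = thallium signal drop more than 5 SD beyond the mean of the no-compound control wells, seen in both duplicate plates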;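 also: signal is fluorescence rise after thallium addition divided by baseline fluorescence; plate controls were assay buffer only for no effect and full block by chlorpromazine control for full effect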
HEK293 Tl ctr – thallium flux in non-induced HEK293 cells, confirmation, counter-screen for KCNK9 inhibitor project, cell-based, second counter screen, non-induced KCNK9-HEK293 | shares compounds with KCNK9 inh | FluxOR thallium flux | inhibition, % at 10 µM | 4,900 tested, 40% active;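 active = thallium signal drop beyond 5 SD of the untreated control mean, on both duplicate plates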;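 also: plate controls were buffer only IC0 wells for no effect and SID17386958 at its maximal inhibitory level for full effect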
Numbers without * were called inactive; i = inactive; nt = no result shown; ! = not active in a repeat. Hits are enriched below; roughly 3.7% of the tested compounds scored in any of these assays.

SMILES	Kir21 block	KCNK9 inh	KCNQ1 block	hERG rescue	KCNK3 block	KCNQ1 pot	KCNK9 inh conf	Kir21 sel	HEK293 Tl ctr
O=C(NC(=S)Nc1ccccc1N1CCOCC1)c1cccs1	-0.3	i	i	3	i	i	nt	nt	nt
Nc1[nH]n2c(=O)c3c(nc2c1N=Nc1ccc(Cl)cc1)CCCC3	-0.1	-9.6*	i	-7	i	i	39%*	i	i
Cc1ccc(C)c(N2CCN(C3CCCC(C)C3)CC2)c1 (stereo not drawn)	-0.44	i	i	-13	i	i	i	i	i
COC(=O)c1cc(C(=O)OCC(=O)N(C)c2ccccc2)cc([N+](=O)[O-])c1	1.6	i	i	-8	i	i	nt	nt	nt
CCCCN(C(=O)c1ccc(S(=O)(=O)N(CC)CC)cc1)c1c(N)n(CCC)c(=O)[nH]c1=O	-0.08	i	i	-6	i	i	nt	nt	nt
CCn1c2c(c(=N)c3c1CCC3)CCC2	0.12	i	i	-4	i	i	nt	nt	nt
Cc1sc(NC(=O)c2ccco2)c(CN2CCN(c3ccccn3)CC2)c1C	-0.81	-12*	i	-16	-9.8*	i	48%*	i	30%*
CC(=O)C1=C(C)NC(SCC(=O)c2cc(Cl)ccc2Cl)=C(C#N)C1c1ccco1 (stereo not drawn)	1.1	-14*	11*	-6	-14*	i	74%*	i	35%*
COc1ccc(NC2CCCN(C(=O)C3(C)CCCCC3)C2)cc1 (stereo not drawn)	-0.4	i	i	-5	i	i	i	i	i
Cc1ccc(-n2ncc3c2CCCC3NC(=O)CSc2ccccn2)cc1C (stereo not drawn)	-1.2	i	i	-15	i	i	i	i	i
CN(Cc1ccccc1)C(=O)CSc1nc2ccccc2c(=O)n1Cc1ccco1	-1.9	i	i	-19	i	i	i	i	i
O=C(NCCCN1CCCC1)Nc1ccccc1[N+](=O)[O-]	-0.11	i	i	-6	i	i	nt	nt	nt
O=c1c(/C=N/OCc2ccc(Cl)cc2Cl)c[nH]n1-c1cccc(Cl)n1	0.23	i	7*	-3	i	i	i	i	i
O=c1c(C/C=C/c2ccccc2)c(O)ccn1Cc1ccc(Cl)cc1Cl	1.2	i	9*	-16	i	i	i	i	i
Cc1ncc(CN2CCCC(C(=O)Nc3ccc(-n4ccnc4C)cc3)C2)cn1 (stereo not drawn)	1.6	i	i	-8	i	i	nt	nt	nt
CCOc1cc(CNc2ccc3c(c2)OCCO3)cc(Br)c1OCC	0.97	i	i	-7	i	i	i	i	i
COCCn1cnc2c(c1=O)c1nc3ccccc3nc1n2/N=C/c1cccc(OC)c1	1.1	-9.7*	i	-3	i	i	i	i	i
COc1ccc(-n2c(SCC(=O)Nc3ccc4c(c3)OCO4)nc3ccccc3c2=O)cc1	1.3	-9.3*	i	-7	i	i	38%*	i	36%*
Cc1cc2nc(-c3ccc(SCc4ccccn4)nc3)[nH]c2cc1C	-1.3	i	i	-14	i	i	nt	nt	nt
COc1ccccc1Oc1ccc(N/C=C/C(=O)c2ccc(C)o2)cc1	-0.86	i	i	-4	i	i	i	i	i
CCCC(=O)NC(Nc1cccc(C(F)(F)F)c1)C(Cl)(Cl)Cl (stereo not drawn)	-1.8	-8.8*	8*	-6	i	i	32%*	i	26%*
